Data from ChEMBL document CHEMBL4011643, “Triaryl Benzimidazoles as a New Class of Antibacterial Agents against Resistant Pathogenic Microorganisms” (J Med Chem, 2017).
In brackets after ≈: the same amount, converted by molar mass.

Key:
Type in all cases: functional
Enterococcus faecalis [1] = assay: Antibacterial activity against vancomycin-resistant Enterococcus faecalis NCTC 12201 after 20 hrs by broth microdilution method; conditions: NCTC 12201, 20 h
Summary of the method: (§1)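 Broth microdilution in Tryptic Soy Broth; growth read as OD600 after 20 h. MIC taken as the lowest drug concentration giving OD600 below 0.1. Run in triplicate.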

Staphylococcus aureus [2] = assay: Antibacterial activity against methicillin-resistant Staphylococcus aureus EMRSA-15 after 20 hrs by broth microdilution method; conditions: EMRSA-15, 20 h; summary of the method: as §1
Enterococcus faecium = assay: Antibacterial activity against vancomycin-resistant Enterococcus faecium NCTC 12204 after 20 hrs by broth microdilution method; conditions: NCTC 12204, 20 h; summary of the method: as §1
Staphylococcus aureus [3] = assay: Antibacterial activity against methicillin-resistant Staphylococcus aureus MRSA252 after 20 hrs by broth microdilution method; conditions: MRSA252, 20 h; summary of the method: as §1
Staphylococcus aureus [4] = assay: Antibacterial activity against methicillin-sensitive Staphylococcus aureus ATCC 9144 after 20 hrs by broth microdilution method; conditions: ATCC 9144, 20 h
Summary of the method: (§2)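 Broth microdilution in Tryptic Soy Broth, done in triplicate. Growth was read as OD600 after 20 h. MIC is the lowest drug concentration giving OD600 below 0.1.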

Enterococcus faecalis [5] = assay: Antibacterial activity against vancomycin-sensitive Enterococcus faecalis NCTC 775 after 20 hrs by broth microdilution method; conditions: NCTC 775, 20 h; summary of the method: as §2

| Structure (SMILES) | MIC (Enterococcus faecalis [1]) [µg/mL] | MIC (Staphylococcus aureus [2]) [µg/mL] | MIC (Enterococcus faecium) [µg/mL] | MIC (Staphylococcus aureus [3]) [µg/mL] | MIC (Staphylococcus aureus [4]) [µg/mL] | MIC (Enterococcus faecalis [5]) [µg/mL] |
| --- | --- | --- | --- | --- | --- | --- |
| COC(=O)c1ccc2c(c1)nc(C)n2-c1ccc(-c2cccc(NC(=O)c3ccc4nc(CCCN(C)C)[nH]c4c3)c2)cn1 | > 128 | > 128 | – | – | – | – |
| CC1(C)S[C@@H]2[C@H](NC(=O)[C@H](N)c3ccc(O)cc3)C(=O)N2[C@H]1C(=O)O [AMOXICILLIN] | 0.5 (≈ 1.37 µM) | 128 (≈ 350 µM) | 16 (≈ 43.8 µM) | > 128 | 1 (≈ 2.74 µM) | 0.5 (≈ 1.37 µM) |
| CCN(CC)CCCNC(=O)c1ccc2c(c1)nc(C)n2-c1ccc(-c2cccc(NC(=O)c3ccc4nc(C)[nH]c4c3)c2)cn1 | > 128 | > 128 | – | – | – | – |
